Laboratory results from PMC12780499 (Zoological Research, 2025).
Where a SMILES comes first, the peptide text is derived from it. [ ]: non-standard residue; d: D form. AEEA = NCCOCCOCC(=O)O

What was measured:
K. pneumoniae biofilm [1] = assay: Eradication of preformed biofilm, crystal violet; assay type: cell-based, Klebsiella pneumoniae; conditions: TRPY 8 µmol/L, 24 h on 24 h biofilm
Procedure, shortened: (§1)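 Biofilms formed with test compound present (inhibition) or pre-formed then treated (eradication). Stained with 0.1% crystal violet; biofilm quantified by absorbance at 600 nm against untreated control.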

LPS = assay: BODIPY-TR-cadaverine displacement assay; assay type: binding; conditions: 0-64 μmol/L, LPS 50 μg/mL, 50 mmol/L Tris pH 7.4, 30 min 37°C
[2] = test system: RAW264.7 (murine macrophages); assay: Cytotoxicity, CCK-8; assay type: cell-based; conditions: nearly all concentrations (2.5-80 μmol/L), 24 h
[3] = test system: HaCaT (human keratinocytes); assay: Cytotoxicity, CCK-8; assay type: cell-based; conditions: nearly all concentrations (2.5-80 μmol/L), 24 h
MRSA biofilm [4] = assay: Biofilm formation inhibition, crystal violet; assay type: cell-based, methicillin-resistant Staphylococcus aureus; conditions: TRPY 32 μmol/L, 24 h
Procedure, shortened: as §1

In vivo pharmacokinetics = assay: In vivo pharmacokinetics; parameters: species or system mouse (female CD-1)
Procedure, shortened: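 Plasma concentrations of test compound measured by HPLC over 8 h after dosing.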

K. pneumoniae 9409 = assay: Bacterial aggregation; assay type: cell-based, Klebsiella pneumoniae; conditions: 10 to 80 μmol/L, 4 h 37°C, PBS
K. pneumoniae = assay: Agar spotting assay; assay type: cell-based, Klebsiella pneumoniae; conditions: bacterial spotting assay, Fig. 4B
[5] = test system: K. pneumoniae persister cells; assay: Anti-persister activity; assay type: cell-based, Klebsiella pneumoniae; conditions: 8× MIC, 1 h 37°C; persisters from colistin 50× MIC 6 h
Procedure, shortened: (§2)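 Exponential-phase cultures treated 6 h with 50× MIC colistin (K. pneumoniae) or vancomycin (MRSA). Survivors pelleted (4 000 r/min, 10 min, 4°C), washed twice in PBS and resuspended in Mueller-Hinton broth at about 1×10^7 CFU/mL. […] Serially diluted, plated on Mueller-Hinton agar, CFU counted.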

[6] = In vivo toxicity, 5 day intraperitoneal dosing; parameters: species or system mouse (female CD-1); conditions: for serum urea: n = 4; for aspartate aminotransferase (AST): serum day 5, n = 4; for alanine aminotransferase (ALT): serum day 5, n = 4, mean
Procedure, shortened: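 Test compound given intraperitoneally to mice over 5 days at 5 and 10 mg/kg; PBS control group. Serum ALT and AST measured in U/L.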

E. coli LPS = assay: LPS-induced endotoxemia model; assay type: in vivo, mouse (female CD-1); conditions: 10 mg/kg i.p. 1 h after LPS 10 mg/kg, blood 6 h after LPS, n = 5
Procedure, shortened: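 Female CD-1 mice (8–10 weeks) challenged intravenously with E. coli LPS 10 mg/kg. Test compound 10 mg/kg given intraperitoneally 1 h later (n=5); LPS-only controls. Blood drawn 6 h after LPS. Serum IL-6, MCP-1, TNF-α and IL-1β measured by ELISA. Mean±SEM; one-way ANOVA, Dunnett.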

MRSA = assay: Agar spotting assay; assay type: cell-based, methicillin-resistant Staphylococcus aureus; conditions: bacterial spotting assay, Fig. 4B
MRSA 33564 [7] = assay: MRSA peritoneal infection model; assay type: in vivo, mouse (female CD-1); conditions: 10 mg/kg i.p.
Procedure, shortened: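 Female CD-1 mice (8–10 weeks) were challenged intraperitoneally with MRSA (1×10^8 CFU/mL). At 2 h post-infection they received 10 mg/kg test compound or PBS vehicle intraperitoneally (n=6 per group). Liver and kidneys were collected at 24 h post-infection and fixed in formalin. H&E-stained sections were compared with those from healthy, infected and vehicle-treated mice.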

[8] = test system: K. pneumoniae strain 9409; assay: Membrane permeabilization, PI uptake; assay type: cell-based, Klebsiella pneumoniae; conditions: 0-32 μM, PI 10 μg/mL, 37°C 30 min
MRSA persister cells = assay: Anti-persister activity; assay type: cell-based, methicillin-resistant Staphylococcus aureus; conditions: 8 μmol/L, 1 h 37°C; persisters from vancomycin 50× MIC 6 h
Procedure, shortened: as §2

MRSA (strain 33564) [9] = assay: Salt sensitivity assay; assay type: cell-based, methicillin-resistant Staphylococcus aureus
Procedure, shortened: (§3)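 MICs determined in RPMI-1640 with 150 mM FeCl₃, CaCl₂, KCl, NaCl or MgCl₂ added; unsupplemented RPMI 1640 as control. Read after 18–24 h at 37°C. Three independent experiments, mean±SEM.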

[10] = test system: K. pneumoniae (strain 9409); assay: Time-kill kinetics; assay type: cell-based, Klebsiella pneumoniae; conditions: TRPY 2 μmol/L; 1×10^7 CFU/mL, RPMI 1640 + 10% FBS, 37°C
Procedure, shortened: (§4)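 Bacteria adjusted to 1×10^7 CFU/mL in RPMI 1640 with 10% FBS. Incubated at 37°C, 200 rpm. Sampled every 30 min from 0 to 360 min, serially diluted in saline, plated on Mueller-Hinton agar, counted after 24 h at 37°C. Plotted as log₁₀ CFU/mL versus time.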

bacterial DNA = assay: DNA interaction, gel electrophoresis; assay type: binding; conditions: Fig. S5
Dynamic light scattering = assay type: physicochemical; conditions: DLS, 500 μg/mL in PBS pH 7.4, 25°C, triplicate
[11] = test system: K. pneumoniae (strain 9409); assay: Salt sensitivity assay; assay type: cell-based, Klebsiella pneumoniae
Procedure, shortened: as §3

K. pneumoniae R62 = assay: Acute K. pneumoniae pulmonary infection model; assay type: in vivo, mouse (female CD-1)
MRSA (strain 33564) [12] = assay: Time-kill kinetics; assay type: cell-based, methicillin-resistant Staphylococcus aureus; conditions: TRPY 2 μmol/L; 1×10^7 CFU/mL, RPMI 1640 + 10% FBS, 37°C
Procedure, shortened: as §4

MRSA strain 33564 = assay: Membrane permeabilization, PI uptake; assay type: cell-based, methicillin-resistant Staphylococcus aureus; conditions: 0-32 μM, PI 10 μg/mL, 37°C 30 min
MRSA 33564 [13] = assay: Bacterial aggregation; assay type: cell-based, methicillin-resistant Staphylococcus aureus; conditions: 10 to 80 μmol/L, 4 h 37°C, PBS
MRSA biofilm [14] = assay: Eradication of preformed biofilm, crystal violet; assay type: cell-based, methicillin-resistant Staphylococcus aureus; conditions: TRPY 8 µmol/L, 24 h on 24 h biofilm
Procedure, shortened: as §1

K. pneumoniae biofilm [15] = assay: Biofilm formation inhibition, crystal violet; assay type: cell-based, Klebsiella pneumoniae; conditions: TRPY 32 μmol/L, 24 h
Procedure, shortened: as §1

[16] = test system: HEK293 (human embryonic kidney cells); assay: Cytotoxicity, CCK-8; assay type: cell-based; conditions: nearly all concentrations (2.5-80 μmol/L), 24 h
[17] = female, CD-1, mouse, plasma, iv, 5 mg/kg
[18] = 5 mg/kg i.p. once daily for 5 days
[19] = 10 mg/kg i.p. once daily for 5 days
[20] = 5 and 10 mg/kg i.p. for 5 days vs PBS
[21] = 150 mmol/L of each salt in RPMI-1640
[22] = 2 mg/kg intranasal, 18 h post-treatment, n = 7

## CC[C@H](C)[C@H](NC(=O)[C@H](CCCCN)NC(=O)[C@H](Cc1c[nH]c2ccccc12)NC(=O)[C@H](Cc1c[nH]c2ccccc12)NC(=O)[C@H](CCCCN)NC(=O)[C@H](CCCCN)NC(=O)[C@H](CCCCN)NC(=O)[C@H](Cc1c[nH]c2ccccc12)NC(=O)[C@H](CCCCN)NC(=O)[C@H](CCCCN)NC(=O)[C@H](Cc1c[nH]c2ccccc12)NC(=O)[C@H](CCCCN)NC(=O)[C@H](CCCCN)NC(=O)[C@@H](NC(=O)[C@@H](NC(=O)[C@H](CCCCN)NC(=O)[C@@H](N)CCCNC(=N)N)[C@@H](C)CC)[C@@H](C)CC)C(=O)N[C@@H](Cc1c[nH]c2ccccc12)C(=O)N[C@@H](Cc1c[nH]c2ccccc12)C(=O)N[C@@H](CCCCN)C(=O)NCCOCCOCC(N)=O [TRPY] (H-RKIIKKWKKWKKKWWKIWWK[AEEA]-NH2; N-terminus and C-terminus assumed)
K. pneumoniae biofilm [1]
  reduction of preformed biofilm: over 40%
LPS
  LPS binding (probe displacement): strong, concentration-dependent binding to LPS
[2]
  cell viability: over 80%
[3]
  cell viability: over 80%
MRSA biofilm [4]
  reduction of biofilm formation compared to control: approximately 95%
In vivo pharmacokinetics; [17]
  level at 0.25 h: ~15000 ng/mL
  level at 2 h: < 1000 ng/mL
  level at 8 h: ~120 ng/mL
In vivo pharmacokinetics; single i.v. 5 mg/kg, 8 h
  elimination profile: biphasic elimination profile
K. pneumoniae 9409
  bacterial aggregation: dose-dependent formation of visible precipitates
K. pneumoniae
  concentration giving complete growth inhibition: ≥ 1 µmol/L
[5]
  persister CFU/mL after treatment: virtually undetectable levels
[6]; [18]
  serum urea: 11.2 ± 1.5 µmol/L
  aspartate aminotransferase (AST): 102.7±6.6 U/L
  alanine aminotransferase (ALT): 22.8±2.6 U/L
[6]; [19]
  serum urea: 12.1 ± 1.2 µmol/L
  aspartate aminotransferase (AST): 105.2±4.7 U/L
  alanine aminotransferase (ALT): 23.4±3.2 U/L
[6]; 5 and 10 mg/kg i.p. for 5 days
  kidney histopathology (H&E): normal glomerular and tubular architecture
  liver histopathology (H&E): no signs of necrosis, inflammation, or fatty degeneration
[6]; [20]
  alkaline phosphatases (ALP) levels: comparable across treatment groups
  body weight: no significant differences between the TRPY-treated and control groups
E. coli LPS
  reduction of serum IL-1β relative to LPS-only controls: 52.3%
  reduction of serum IL-6 relative to LPS-only controls: 42.3%
  reduction of serum MCP-1 relative to LPS-only controls: 46.6%
  reduction of serum TNF-α relative to LPS-only controls: 39.5%
MRSA
  concentration giving complete growth inhibition: ≥ 1 µmol/L
MRSA 33564 [7]
  liver and kidney histopathology in infected mice: maintained normal tissue architecture in the liver and kidneys
[8]
  PI uptake (cytoplasmic membrane disruption): concentration-dependent increase in PI fluorescence
MRSA persister cells
  persister cells after treatment: complete eradication
MRSA (strain 33564) [9]; [21]
  effect of KCl, NaCl, and CaCl2 on antimicrobial activity: minimal interference with antimicrobial activity
MRSA (strain 33564) [9]; RPMI-1640 + 150 mmol/L FeCl3, 37°C 18-24 h, strain 33564
  MIC with FeCl3: approximately 2.0 μmol/L
MRSA (strain 33564) [9]; RPMI-1640 + 150 mmol/L MgCl2, 37°C 18-24 h, strain 33564
  MIC with MgCl2: approximately 2.0 μmol/L
[10]
  time to eliminate all viable cells: ≤ 60 min
Bacterial DNA
  concentration inducing degradation or binding to bacterial DNA: ≥ 4 µmol/L
Dynamic light scattering
  nanoparticle average size: approximately 160 nm
[11]; [21]
  effect of KCl, NaCl, and CaCl2 on antimicrobial activity: minimal interference with antimicrobial activity
[11]; RPMI-1640 + 150 mmol/L FeCl3, 37°C 18-24 h, strain 9409
  MIC with FeCl3: approximately 2.0 μmol/L
[11]; RPMI-1640 + 150 mmol/L MgCl2, 37°C 18-24 h, strain 9409
  MIC with MgCl2: approximately 2.0 μmol/L
K. pneumoniae R62; 2 mg/kg intranasal
  lung histology (H&E): reduced inflammatory cell infiltration and preserved alveolar architecture
K. pneumoniae R62; 2 mg/kg intranasal 2 h post-infection, lungs 18 h post-treatment, n = 7
  reduction of pulmonary bacterial burden vs control: approximately 1 log
K. pneumoniae R62; [22]
  reduction in IL-1β vs control group: 42.8%
  reduction in IL-6 vs control group: 39.2%
  reduction in MCP-1 vs control group: 58.4%
  reduction in TNF-α vs control group: 34.7%
MRSA (strain 33564) [12]
  time to eradicate all viable cells: ≤ 60 min
MRSA strain 33564
  PI uptake (cytoplasmic membrane disruption): concentration-dependent increase in PI fluorescence
MRSA 33564 [13]
  bacterial aggregation: dose-dependent formation of visible precipitates
MRSA biofilm [14]
  reduction of preformed biofilm: over 40%
K. pneumoniae biofilm [15]
  reduction of biofilm formation compared to control: approximately 95%
[16]
  cell viability: over 80%
